Test results: ChEMBL document CHEMBL2385005, “Binding mechanism of the farnesoid X receptor marine antagonist suvanine reveals a strategy to forestall drug modulation on nuclear receptors. Design, synthesis, and biological evaluation of novel ligands” (J Med Chem, 2013)
Active and inactive are the calls of the source. No cut-off for these calls is given here.

Key:
[1] = target: T1, Bile acid receptor (Homo sapiens) (UniProt Q96RI1); assay: Antagonist activity at FXR (unknown origin) expressed in human HepG2 cells co-expressing RXR assessed as inhibition of CyP7alpha1 gene expression at 50 uM after 18 hrs by RT-PCR analysis; format: cell-based
T1 sequence (whole entry): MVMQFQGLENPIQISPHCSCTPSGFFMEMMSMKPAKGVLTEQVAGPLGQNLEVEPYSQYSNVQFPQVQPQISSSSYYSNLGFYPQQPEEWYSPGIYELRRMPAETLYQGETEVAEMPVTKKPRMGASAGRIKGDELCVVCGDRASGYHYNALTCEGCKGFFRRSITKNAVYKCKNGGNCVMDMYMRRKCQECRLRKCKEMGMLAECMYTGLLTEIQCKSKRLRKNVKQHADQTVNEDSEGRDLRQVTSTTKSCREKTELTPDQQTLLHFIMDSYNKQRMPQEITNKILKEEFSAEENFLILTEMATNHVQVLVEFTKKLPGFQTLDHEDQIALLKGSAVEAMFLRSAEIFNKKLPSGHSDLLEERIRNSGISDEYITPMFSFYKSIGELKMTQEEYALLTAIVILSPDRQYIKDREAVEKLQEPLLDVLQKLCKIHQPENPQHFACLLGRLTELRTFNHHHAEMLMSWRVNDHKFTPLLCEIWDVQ
In short: (§1)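 HepG2 cells (1 × 10^6) were starved 24 h at 37 °C in E-MEM with 1% FBS. They were then primed 18 h with compound alone at 10 μM, or with 10 μM CDCA plus compound at 50 μM. Total RNA was extracted with TRIzol, DNase-treated and random-primed reverse-transcribed. 25 ng template was amplified by SYBR Green qPCR (0.2 μM primers, 40 cycles) in triplicate.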

[2] = target: T1, Bile acid receptor (Homo sapiens); assay: Antagonist activity at FXR (unknown origin) expressed in human HepG2 cells assessed as inhibition of 6-ECDCA-induced FXR/Src-1-mediated transcription activation complex formation at 15 uM after 18 hrs by chromatin immunoprecipitation assay; format: cell-based
In short: (§2)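 HepG2 cells (10 × 10^6) were serum-starved 24 h, then treated 18 h with 6-ECDCA 5 μM alone or with compound 15 μM. Cells were crosslinked with 1% formaldehyde for 10 min and quenched with 125 mM glycine. Sonicated chromatin was immunoprecipitated overnight at 4 °C with anti-FXR, anti-Src1, anti-NCoR or IgG. OSTα promoter DNA was measured by qPCR as 2^−ΔΔCt versus input and unstimulated IgG.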

[3] = target: T1, Bile acid receptor (Homo sapiens); assay: Antagonist activity at FXR (unknown origin) expressed in human HepG2 cells co-expressing RXR assessed as inhibition of CDCA-induced transactivation at 50 uM after 18 hrs by luciferase reporter gene assay; format: cell-based
In short: (§3)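 HepG2 cells (in MEM, 10% FBS, 37 °C) were plated at 1 × 10^5 cells/well. They were transfected with 150 ng pSG5-FXR, 150 ng pSG5-RXR, 200 ng pCMV-βgal and 500 ng p(hsp27)-TK-LUC (IR1 element). At 24 h they were stimulated 18 h with compound alone (10 μM, or 1–50 μM series) or with compound (50 μM, or 1–50 μM series) plus 10 μM CDCA. Luciferase was normalized to β-galactosidase activity.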

[4] = target: T1, Bile acid receptor (Homo sapiens); assay: Antagonist activity at FXR (unknown origin) expressed in human HepG2 cells co-expressing RXR assessed as inhibition of CDCA-induced OSTalpha gene expression at 50 uM after 18 hrs by RT-PCR analysis; format: cell-based; in short: as §1
[5] = target: T1, Bile acid receptor (Homo sapiens); assay: (§4) Antagonist activity at FXR (unknown origin) expressed in human HepG2 cells co-expressing RXR assessed as inhibition of CDCA-induced transactivation after 18 hrs by luciferase reporter gene assay; format: cell-based; in short: as §3
Bile acid receptor [6] = target: T2, Bile acid receptor (Homo sapiens, UniProt Q96RI1); assay: as §4; format: cell-based; in short: as §3
T2 sequence (Q96RI1 whole entry): T1 sequence (whole entry)

[7] = target: T1, Bile acid receptor (Homo sapiens); assay: Antagonist activity at FXR (unknown origin) expressed in human HepG2 cells co-expressing RXR assessed as inhibition of CDCA-induced SHP gene expression at 50 uM after 18 hrs by RT-PCR analysis; format: cell-based; in short: as §1
[8] = target: T1, Bile acid receptor (Homo sapiens); assay: Antagonist activity at FXR (unknown origin) expressed in human HepG2 cells assessed as inhibition of 6-ECDCA-induced NCoR binding to chromatin at 15 uM after 18 hrs by chromatin immunoprecipitation assay; format: cell-based; in short: as §2
[9] = target: T1, Bile acid receptor (Homo sapiens); assay: Transactivation of FXR (unknown origin) expressed in human HepG2 cells co-expressing RXR assessed as beta-galactosidase activity at 10 uM after 18 hrs by luciferase reporter gene assay; format: cell-based; in short: as §3
[10] = target: T3, Oxysterols receptor LXR-alpha (Homo sapiens) (UniProt Q13133); assay: Agonist activity at LXRalpha LBD (unknown origin) transfected in human HepG2 cells co-expressing GAL4-DBD at 10 uM after 18 hrs by luciferase reporter gene assay; format: cell-based
T3 sequence (whole entry): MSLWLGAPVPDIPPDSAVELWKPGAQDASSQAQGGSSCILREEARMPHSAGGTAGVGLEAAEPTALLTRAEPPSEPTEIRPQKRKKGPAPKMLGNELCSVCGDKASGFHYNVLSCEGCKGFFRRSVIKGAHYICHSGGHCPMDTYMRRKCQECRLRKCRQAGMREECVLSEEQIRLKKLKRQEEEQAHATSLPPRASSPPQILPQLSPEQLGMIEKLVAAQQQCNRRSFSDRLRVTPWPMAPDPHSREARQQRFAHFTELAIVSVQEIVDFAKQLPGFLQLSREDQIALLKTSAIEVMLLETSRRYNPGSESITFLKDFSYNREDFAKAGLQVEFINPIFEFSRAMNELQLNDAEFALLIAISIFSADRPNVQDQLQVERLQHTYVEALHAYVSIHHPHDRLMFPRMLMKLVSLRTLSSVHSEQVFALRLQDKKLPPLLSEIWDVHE
In short: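 HepG2 cells were transiently transfected with 500 ng p(UAS)5XTKLuc, 200 ng pCMV-β-galactosidase and a GAL4-DBD–LXRα LBD vector. At 48 h post-transfection they were stimulated 18 h with compound at 10 μM or the reference agonist. Luciferase was read. Data are mean ± SE of three experiments.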

[11] = target: Peroxisome proliferator-activated receptor gamma (Homo sapiens) (UniProt P37231); assay: Agonist activity at PPARgamma LBD (unknown origin) transfected in human HepG2 cells co-expressing GAL4-DBD at 10 uM after 18 hrs by luciferase reporter gene assay
[12] = target: T4, Nuclear receptor subfamily 1 group I member 2 (Homo sapiens, UniProt O75469); assay: Agonist activity at PXR (unknown origin) transfected in human HepG2 cells co-expressing RXR assessed as CYP3A4 expression at 10 uM after 18 hrs by luciferase reporter gene assay; settings: hepg2, 18 h
T4 sequence (O75469 whole entry): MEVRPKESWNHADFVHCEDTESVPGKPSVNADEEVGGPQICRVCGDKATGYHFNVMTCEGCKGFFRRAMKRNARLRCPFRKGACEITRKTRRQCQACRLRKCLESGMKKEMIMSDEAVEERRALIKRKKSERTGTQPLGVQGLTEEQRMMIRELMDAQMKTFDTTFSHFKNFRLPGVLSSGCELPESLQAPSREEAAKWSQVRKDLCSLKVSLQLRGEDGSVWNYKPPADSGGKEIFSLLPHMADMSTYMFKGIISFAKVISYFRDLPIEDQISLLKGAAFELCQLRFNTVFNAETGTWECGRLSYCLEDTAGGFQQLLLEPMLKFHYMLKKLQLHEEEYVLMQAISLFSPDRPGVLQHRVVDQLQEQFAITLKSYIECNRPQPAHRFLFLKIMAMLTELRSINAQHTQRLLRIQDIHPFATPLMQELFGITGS

[13] = target: T1, Bile acid receptor (Homo sapiens); assay: Transactivation of FXR (unknown origin) expressed in human HepG2 cells co-expressing RXR assessed as beta-galactosidase activity at 50 uM after 18 hrs by luciferase reporter gene assay; format: cell-based; in short: as §3
[14] = target: T1, Bile acid receptor (Homo sapiens); assay: Agonist activity FXR (unknown origin) expressed in human HepG2 cells co-expressing RXR assessed as effect on SHP mRNA level at […] after 18 hrs by RT-PCR analysis; format: cell-based; in short: as §1
[15] = target: T1, Bile acid receptor (Homo sapiens); assay: Transactivation of FXR (unknown origin) expressed in human HepG2 cells co-expressing RXR assessed as beta-galactosidase activity at 50 uM after 18 hrs by luciferase reporter gene assay relative to CDCA; format: cell-based; in short: as §3
[16] = target: T1, Bile acid receptor (Homo sapiens); assay: Agonist activity FXR (unknown origin) expressed in human HepG2 cells co-expressing RXR assessed as effect on OSTalpha mRNA level […] after 18 hrs by RT-PCR analysis; format: cell-based; in short: as §1
[17] = target: T1, Bile acid receptor (Homo sapiens); assay: Agonist activity FXR (unknown origin) expressed in human HepG2 cells co-expressing RXR assessed as effect on CyP7alpha1 mRNA level […] after 18 hrs by RT-PCR analysis; format: cell-based; in short: as §1
Bile acid receptor [18] = target: T2, Bile acid receptor; assay: Transactivation of FXR (unknown origin) expressed in human HepG2 cells co-expressing RXR assessed as beta-galactosidase activity after 18 hrs by luciferase reporter gene assay; format: cell-based; in short: as §3

Row | inhibition [3] | inhibition [4] | EC50 (Bile acid receptor [6]) [µM] | inhibition [7] | Activity [10] | Activity [11] | Activity [12] | Activity [13] | SMILES | other results
1 |  |  |  |  |  |  |  | Active | CC1(C)CCC[C@]2(C)[C@H]3CC[C@H](/C=C/C(=O)O)[C@H](CCc4ccoc4)[C@@]3(C)CC[C@@H]12 | 
2 |  | Active | 25 | Active | inactive | inactive | Active |  | CC1(C)CCC[C@]2(C)[C@H]3CC[C@H](O)[C@H](CCc4ccoc4)[C@@]3(C)CC[C@@H]12 | 
3 |  | Active |  | Active |  |  |  |  | COC(=O)CC[C@H]1C(=O)CC[C@H]2[C@]1(C)CC[C@H]1C(C)(C)CCC[C@]21C | 

The remaining lines, values behind:

Row | SMILES | inhibition [3] | inhibition [4] | EC50 (Bile acid receptor [6]) [µM] | inhibition [7] | Activity [10] | Activity [11] | Activity [12] | Activity [13] | other results
4 | CC1(C)CCC[C@]2(C)[C@H]3CC/C(=C\OS(=O)(=O)[O-])[C@H](CCc4ccoc4)[C@@]3(C)CC[C@@H]12.[Na+] [SUVANINE'S SODIUM SALT] | Active | Active | 24 | Active | inactive | inactive | Active |  | Activity [1]: Active; inhibition [2]: Active; inhibition [5]: Dose-dependent effect; inhibition [8]: inactive; Activity [9]: inactive
5 | CC1(C)CCC[C@]2(C)C3CC[C@@]4(C=O)[C@@H]5OC(=O)C=C5CC[C@@H]4[C@@]3(C)CC[C@@H]12 (single isomer, unassigned) | Active | Active |  | Active |  |  |  |  | 
6 | CC1(C)CCC[C@]2(C)[C@H]3CC[C@@H](CCCO)[C@H](CCc4ccoc4)[C@@]3(C)CC[C@@H]12 |  |  |  |  | inactive | inactive | Active | Active | Activity [14]: Active; Efficacy [15]: 21.5%; Activity [16]: Active; Activity [17]: Active; EC50 (Bile acid receptor [18]): 30 µM
